Experimental findings from ChEMBL document CHEMBL1139042, “1,3-Disubstituted-imidazo[1,5-a]pyrazines as insulin-like growth-factor-I receptor (IGF-IR) inhibitors” (Bioorg Med Chem Lett, 2007) are described below.

For data set [1], the target named is T1, Insulin-like growth factor 1 receptor (Homo sapiens, UniProt P08069). Put plainly: Inhibition of human recombinant GST-IGF1R activity.
The target in data set [2] is T1, Insulin-like growth factor 1 receptor. Nature of the data set: Inhibition of IGF1-stimulated phosphorylation of human recombinant IGF1R expressed in NIH3T3 cells. The data set is classed as cell-based.
A short description of data set [3]: Cmax in CD1 mouse at 50 mg/kg, po. In kind it is ADME, organism-based. More on the design: dose 50 mg/kg, route oral. Conditions: in vivo. The gist of the method: (§1)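 Female CD-1 mice, 6–10 weeks old, received a single 1 mg/kg IV tail-vein dose or a single 50 mg/kg oral gavage dose. The oral vehicle varied by compound: 30:70 PEG-400:WFI with Labrafil, 50:50 PEG-400:WFI, or 50:50 PEG-400:5% citric acid. Three animals were sacrificed per timepoint and blood was taken into EDTA by cardiac puncture. Plasma (1500g, 10 min) was methanol-precipitated and analysed by HPLC-MS/MS against spiked mouse-plasma calibrants. Parameters came from non-compartmental analysis of median (n=3) concentrations.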

The nature of data set [4]: AUC (0 to infinity) in CD1 mouse at 50 mg/kg, po. Details: time infinity, dose 50 mg/kg, route oral. The data set is classed as ADME, organism-based. Conditions: plasma. The gist of the method: as §1
Data set [5] can be described thus: Oral bioavailability in CD1 mouse at 50 mg/kg, po. The data set is classed as ADME, organism-based. Conditions: in vivo. The gist of the method: as §1
Data set [6] can be described thus: Half life in CD1 mouse at 1 mg/kg, iv. Conditions: in vivo. Details: dose 1 mg/kg, route intravenous. The data set is classed as ADME, organism-based. The gist of the method:
as §1

The target of data set [7] is Tyrosine-protein kinase ABL1 (Homo sapiens) (UniProt P00519). Put plainly: Inhibition of Abl at 10 uM. In outline:
(§2)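 Radiometric kinase profiling was run as an outsourced panel on recombinant purified enzymes.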

Data set [8] is filed under the species Homo sapiens. Nature of the data set: Inhibition of Cdk2/Cyclin A at 10 uM. In outline: as §2
Data set [9] is filed under the species Homo sapiens. Put plainly: Inhibition of Cdk2/Cyclin E at 10 uM. The gist of the method: as §2
Data set [10] deals with Serine/threonine-protein kinase Chk2 (Homo sapiens) (UniProt O96017). Nature of the data set: Inhibition of Chk2 at 10 uM. In outline:
as §2

For data set [11], the species on record is Homo sapiens. Put plainly: Inhibition of PKA at 10 uM. In outline: as §2
For data set [12], the target named is Tyrosine-protein kinase Fes/Fps (Homo sapiens) (UniProt P07332). Nature of the data set: Inhibition of Fes at 10 uM. In outline: as §2
The target of data set [13] is Casein kinase II subunit alpha (Homo sapiens) (UniProt P68400). Put plainly: Inhibition of CK2 at 10 uM. In outline: as §2
Data set [14] deals with RAF proto-oncogene serine/threonine-protein kinase (Homo sapiens) (UniProt P04049). Put plainly: Inhibition of c-Raf at 10 uM. The gist of the method:
as §2

For data set [15], the target named is T2, Inhibitor of nuclear factor kappa-B kinase subunit beta (Homo sapiens) (UniProt O14920).
T2 sequence (whole entry): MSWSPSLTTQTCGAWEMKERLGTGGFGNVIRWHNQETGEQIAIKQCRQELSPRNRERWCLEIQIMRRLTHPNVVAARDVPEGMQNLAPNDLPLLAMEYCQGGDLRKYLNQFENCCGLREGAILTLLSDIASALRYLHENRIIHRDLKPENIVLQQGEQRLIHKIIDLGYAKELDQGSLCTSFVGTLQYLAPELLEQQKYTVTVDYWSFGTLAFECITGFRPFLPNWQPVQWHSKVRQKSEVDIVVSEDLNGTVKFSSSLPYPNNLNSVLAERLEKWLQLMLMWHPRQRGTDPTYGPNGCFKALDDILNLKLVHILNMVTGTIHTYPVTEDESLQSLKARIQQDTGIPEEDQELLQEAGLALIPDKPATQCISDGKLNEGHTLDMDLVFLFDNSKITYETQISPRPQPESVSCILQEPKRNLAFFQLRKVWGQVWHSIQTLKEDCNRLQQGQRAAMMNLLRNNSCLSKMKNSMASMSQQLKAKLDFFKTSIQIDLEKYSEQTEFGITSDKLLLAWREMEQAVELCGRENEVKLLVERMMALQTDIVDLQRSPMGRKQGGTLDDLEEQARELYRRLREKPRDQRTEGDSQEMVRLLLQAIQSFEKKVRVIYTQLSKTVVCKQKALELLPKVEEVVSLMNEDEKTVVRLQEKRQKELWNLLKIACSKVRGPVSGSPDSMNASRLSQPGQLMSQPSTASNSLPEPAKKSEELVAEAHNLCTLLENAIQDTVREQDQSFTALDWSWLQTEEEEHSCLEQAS
Nature of the data set: Inhibition of IKK-beta at 10 uM. In outline: as §2

Data set [16] concerns the target Ribosomal protein S6 kinase beta-1 (Homo sapiens) (UniProt P23443). Put plainly: Inhibition of p70S6K at 10 uM. In outline: as §2
Data set [17] has as its target Platelet-derived growth factor receptor beta (Homo sapiens) (UniProt P09619). Put plainly: Inhibition of PDGFRbeta at 10 uM. The gist of the method:
as §2

The species entered for data set [18] is Homo sapiens. Nature of the data set: Inhibition of PKBalpha at 10 uM. In outline: as §2
In data set [19] the target is Protein kinase C alpha type (Homo sapiens) (UniProt P17252). Nature of the data set: Inhibition of PKCalpha at 10 uM. In outline:
as §2

The target of data set [20] is 3-phosphoinositide-dependent protein kinase 1 (PDPK1) (Homo sapiens) (UniProt O15530). Nature of the data set: Inhibition of PDK1 at 10 uM.
For data set [21], the target named is Mitogen-activated protein kinase 1 (ERK2) (Homo sapiens) (UniProt P28482). Nature of the data set: Inhibition of MAPK2 at 10 uM.
Mitogen-activated protein kinase 1 (ERK2) (Homo sapiens), sequence (P28482 whole entry, looked up): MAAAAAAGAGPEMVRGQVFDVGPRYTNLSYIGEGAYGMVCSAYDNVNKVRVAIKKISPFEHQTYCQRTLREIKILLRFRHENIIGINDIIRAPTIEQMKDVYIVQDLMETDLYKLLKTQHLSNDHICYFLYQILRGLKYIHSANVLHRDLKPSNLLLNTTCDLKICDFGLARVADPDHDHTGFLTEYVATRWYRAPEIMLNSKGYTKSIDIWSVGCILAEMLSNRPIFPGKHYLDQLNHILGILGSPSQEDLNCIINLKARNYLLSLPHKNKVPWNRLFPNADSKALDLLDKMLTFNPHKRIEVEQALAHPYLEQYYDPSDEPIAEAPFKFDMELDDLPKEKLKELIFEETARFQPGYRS

T1 sequence (P08069 31-736 limits assumed): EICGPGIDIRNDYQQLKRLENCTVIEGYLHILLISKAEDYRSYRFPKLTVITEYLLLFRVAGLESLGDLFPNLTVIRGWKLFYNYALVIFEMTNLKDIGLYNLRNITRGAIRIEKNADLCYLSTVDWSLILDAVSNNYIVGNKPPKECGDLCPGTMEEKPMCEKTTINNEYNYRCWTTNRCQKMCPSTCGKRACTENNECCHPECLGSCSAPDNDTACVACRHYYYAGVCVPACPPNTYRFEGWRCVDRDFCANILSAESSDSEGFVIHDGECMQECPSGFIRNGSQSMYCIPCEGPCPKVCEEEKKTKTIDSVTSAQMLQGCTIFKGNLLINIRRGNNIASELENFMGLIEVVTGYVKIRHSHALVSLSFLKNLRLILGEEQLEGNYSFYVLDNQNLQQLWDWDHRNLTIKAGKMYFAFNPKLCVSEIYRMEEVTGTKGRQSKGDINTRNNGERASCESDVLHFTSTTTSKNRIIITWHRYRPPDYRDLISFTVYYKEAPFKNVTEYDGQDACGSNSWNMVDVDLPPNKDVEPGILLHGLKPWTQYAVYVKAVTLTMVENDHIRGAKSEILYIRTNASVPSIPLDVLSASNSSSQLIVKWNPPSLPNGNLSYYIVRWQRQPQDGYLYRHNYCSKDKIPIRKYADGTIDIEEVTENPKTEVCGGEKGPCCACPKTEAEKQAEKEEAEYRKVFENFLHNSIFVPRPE
T1 sequence (P08069 741-1367 limits assumed): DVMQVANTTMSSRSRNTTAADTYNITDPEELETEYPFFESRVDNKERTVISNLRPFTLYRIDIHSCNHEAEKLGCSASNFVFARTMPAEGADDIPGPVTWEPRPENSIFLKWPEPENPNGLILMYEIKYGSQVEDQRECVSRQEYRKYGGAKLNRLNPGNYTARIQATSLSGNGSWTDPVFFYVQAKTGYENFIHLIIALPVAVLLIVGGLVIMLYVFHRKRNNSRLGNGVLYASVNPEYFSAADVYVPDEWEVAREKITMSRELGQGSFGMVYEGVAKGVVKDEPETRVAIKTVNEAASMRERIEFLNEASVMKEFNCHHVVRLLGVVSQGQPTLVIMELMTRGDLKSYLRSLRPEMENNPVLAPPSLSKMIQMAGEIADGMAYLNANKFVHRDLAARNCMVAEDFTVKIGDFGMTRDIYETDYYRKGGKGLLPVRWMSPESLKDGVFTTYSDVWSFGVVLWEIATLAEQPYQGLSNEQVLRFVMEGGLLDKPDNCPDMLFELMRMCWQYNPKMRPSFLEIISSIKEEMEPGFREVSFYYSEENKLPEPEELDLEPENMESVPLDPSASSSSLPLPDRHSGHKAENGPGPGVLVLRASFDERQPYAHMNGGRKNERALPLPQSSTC
Serine/threonine-protein kinase Chk2 (Homo sapiens), sequence (O96017 whole entry): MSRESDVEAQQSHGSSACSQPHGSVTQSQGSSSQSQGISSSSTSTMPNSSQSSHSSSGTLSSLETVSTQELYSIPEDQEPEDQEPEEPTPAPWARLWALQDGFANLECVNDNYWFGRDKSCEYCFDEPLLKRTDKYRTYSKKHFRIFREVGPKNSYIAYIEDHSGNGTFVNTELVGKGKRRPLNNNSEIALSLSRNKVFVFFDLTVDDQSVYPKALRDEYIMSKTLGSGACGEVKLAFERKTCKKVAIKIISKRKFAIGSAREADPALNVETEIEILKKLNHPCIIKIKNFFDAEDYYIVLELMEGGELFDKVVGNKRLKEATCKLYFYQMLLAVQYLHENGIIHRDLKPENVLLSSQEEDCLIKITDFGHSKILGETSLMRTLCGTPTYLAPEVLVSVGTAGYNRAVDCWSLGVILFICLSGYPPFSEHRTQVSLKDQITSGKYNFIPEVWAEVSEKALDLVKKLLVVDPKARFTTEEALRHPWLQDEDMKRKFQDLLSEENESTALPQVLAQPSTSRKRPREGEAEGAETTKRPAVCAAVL
Tyrosine-protein kinase ABL1 (Homo sapiens), sequence (P00519 whole entry): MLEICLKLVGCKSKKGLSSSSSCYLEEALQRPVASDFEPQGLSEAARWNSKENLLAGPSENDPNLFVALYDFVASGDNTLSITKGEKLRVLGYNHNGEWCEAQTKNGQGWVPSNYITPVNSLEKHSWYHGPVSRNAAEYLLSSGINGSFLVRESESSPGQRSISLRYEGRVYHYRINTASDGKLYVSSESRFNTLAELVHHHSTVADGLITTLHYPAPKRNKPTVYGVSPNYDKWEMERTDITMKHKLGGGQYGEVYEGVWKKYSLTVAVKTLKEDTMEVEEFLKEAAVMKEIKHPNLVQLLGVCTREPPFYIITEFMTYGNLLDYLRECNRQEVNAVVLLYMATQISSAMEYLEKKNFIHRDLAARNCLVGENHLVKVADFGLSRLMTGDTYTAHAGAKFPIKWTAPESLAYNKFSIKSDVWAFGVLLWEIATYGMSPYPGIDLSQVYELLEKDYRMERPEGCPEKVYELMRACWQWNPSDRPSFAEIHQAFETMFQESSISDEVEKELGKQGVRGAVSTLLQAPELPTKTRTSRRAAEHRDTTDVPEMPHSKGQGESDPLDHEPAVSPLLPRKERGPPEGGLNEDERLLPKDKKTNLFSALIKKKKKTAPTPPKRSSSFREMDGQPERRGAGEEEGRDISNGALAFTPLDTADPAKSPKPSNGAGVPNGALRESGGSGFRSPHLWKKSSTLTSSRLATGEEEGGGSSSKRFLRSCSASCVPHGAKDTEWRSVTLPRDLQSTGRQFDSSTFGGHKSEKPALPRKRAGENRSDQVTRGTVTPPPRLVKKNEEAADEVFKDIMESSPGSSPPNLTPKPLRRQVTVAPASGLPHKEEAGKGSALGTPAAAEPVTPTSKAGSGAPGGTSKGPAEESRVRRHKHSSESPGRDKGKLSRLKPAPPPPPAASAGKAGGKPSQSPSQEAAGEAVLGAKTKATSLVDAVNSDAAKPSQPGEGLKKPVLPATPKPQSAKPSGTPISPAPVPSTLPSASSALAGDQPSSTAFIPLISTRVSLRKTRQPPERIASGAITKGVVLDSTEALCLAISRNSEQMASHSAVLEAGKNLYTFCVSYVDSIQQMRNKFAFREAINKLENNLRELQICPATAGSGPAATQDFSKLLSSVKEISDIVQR
Casein kinase II subunit alpha (Homo sapiens), sequence (P68400 whole entry, looked up): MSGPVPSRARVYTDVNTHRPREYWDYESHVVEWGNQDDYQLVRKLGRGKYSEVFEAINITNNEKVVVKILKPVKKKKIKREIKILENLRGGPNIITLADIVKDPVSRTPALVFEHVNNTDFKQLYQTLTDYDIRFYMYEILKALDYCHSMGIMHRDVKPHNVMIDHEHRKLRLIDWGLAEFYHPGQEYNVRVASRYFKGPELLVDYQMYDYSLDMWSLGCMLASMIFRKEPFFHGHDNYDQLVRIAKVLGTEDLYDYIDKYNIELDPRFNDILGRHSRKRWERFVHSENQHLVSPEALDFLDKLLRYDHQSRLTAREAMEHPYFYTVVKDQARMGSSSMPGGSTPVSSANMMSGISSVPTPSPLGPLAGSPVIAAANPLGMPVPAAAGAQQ
3-phosphoinositide-dependent protein kinase 1 (PDPK1) (Homo sapiens), sequence (O15530 whole entry, looked up): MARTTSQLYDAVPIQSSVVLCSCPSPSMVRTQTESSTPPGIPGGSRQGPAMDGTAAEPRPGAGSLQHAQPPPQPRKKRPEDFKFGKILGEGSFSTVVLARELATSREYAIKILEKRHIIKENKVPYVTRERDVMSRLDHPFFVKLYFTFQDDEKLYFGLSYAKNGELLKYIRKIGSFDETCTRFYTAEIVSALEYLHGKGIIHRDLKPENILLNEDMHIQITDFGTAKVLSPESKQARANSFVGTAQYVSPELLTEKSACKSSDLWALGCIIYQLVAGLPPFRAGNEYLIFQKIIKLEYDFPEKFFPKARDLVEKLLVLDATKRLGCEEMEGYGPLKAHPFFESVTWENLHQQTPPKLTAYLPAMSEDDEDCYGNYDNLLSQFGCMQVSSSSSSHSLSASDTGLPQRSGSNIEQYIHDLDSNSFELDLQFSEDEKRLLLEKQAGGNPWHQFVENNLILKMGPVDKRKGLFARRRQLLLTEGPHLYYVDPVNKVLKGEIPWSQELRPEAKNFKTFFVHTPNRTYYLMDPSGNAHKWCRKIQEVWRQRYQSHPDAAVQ

Turning to `Nc1nccn2c(C3CCC3)nc(-c3ccc(Oc4ccccc4)cc3)c12`, the IC50 in [1] was over 10000 nM.

Consider `NC[C@H]1C[C@@H](c2nc(-c3cccc(OCc4ccccc4)c3)c3c(N)nccn32)C1`, for which the IC50 in data set [1] came to 60 nM; in data set [2], 690 nM.

In the case of `Nc1nccn2c(C3CCC3)nc(-c3cccc(OCc4ccccc4)c3)c12`, the IC50 came out at 606 nM in [1] and 1160 nM in data set [2]. The same molecule came in with a Cmax in data set [3] of 860 nM. Further, the AUC(0-inf) in [4] turned out to be 1760 ng·h/mL. In addition, the bioavailability in data set [5] worked out at 47%. For the same molecule, the half-life in data set [6] was 1.3 h.

As for `NC[C@H]1CC[C@@H](c2nc(-c3cccc(OCc4ccccc4)c3)c3c(N)nccn32)CC1`, the values for the IC50 in [1] and in [2] were 228 nM and 560 nM, respectively.

Turning to `COc1ccc(-c2nc(C3CCC3)n3ccnc(N)c23)cc1OCc1ccccc1`, the IC50 in [1] came out at 1350 nM.

As for `Nc1nccn2c1c(-c1cccc(OCc3ccccc3)c1)nc2[C@H]1CC[C@H](C(N)=O)CC1`, the Cmax in [3] stood at 2220 nM. Moreover, the AUC(0-inf) in data set [4] amounted to 1320 ng·h/mL. Besides, in data set [5], the bioavailability worked out at 34%. This molecule had a half-life in [6] of 0.63 h.

`Nc1nccn2c1c(-c1cccc(OCc3ccccc3)c1)nc2[C@H]1CC[C@H](CN2CCC2)CC1`: the IC50 stood at 81 nM in [1] and 398 nM in data set [2].

Consider `NC[C@H]1CC[C@H](c2nc(-c3cccc(OCc4ccccc4)c3)c3c(N)nccn32)CC1`, for which the IC50 in [1] stood at 119 nM; in data set [2] it was 534 nM. Further, the Cmax in [3] is 2850 nM. This molecule returned an AUC(0-inf) in data set [4] of 3930 ng·h/mL. This molecule also came in with a bioavailability in data set [5] of 47%. Besides, in [6], the half-life was 2.29 h. Also, the inhibition (in data set [7]; in the data set listed under Homo sapiens [8]; in the data set filed under Homo sapiens [9]; in data set [10]; in the data set listed under Homo sapiens [11]; in data set [12]) was under 50% throughout. Moreover, the inhibition (in data set [13]; in [14]; in data set [15]; in data set [16]; in [17]; in the data set filed under Homo sapiens [18]) was under 50% throughout. The inhibition in data set [19], in data set [20] and in data set [21] was under 50% throughout.
